Consider two compounds from ChEMBL document CHEMBL1142156, “Pharmacokinetic interaction between voriconazole and methadone at steady state in patients on methadone therapy” (Antimicrob Agents Chemother, 2007).

Holding throughout (format): ADME, organism-based
Series [1] can be described thus: Dose normalized Tmax in opiate abstinence syndrome patient at 30 to 100 mg, po QD after 2 days. The note with it: human, in vivo. In a few lines:
(§1)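 Male patients on individualized once-daily methadone (30-100 mg) sampled on day 2, before any coadministration. Plasma taken at 1, 2, 3, 4, 6, 8, 10, 12, 16 and 24 h postdose. (R)- and (S)-methadone quantified by chiral LC-MS/MS (range 5 to 500 ng/ml per enantiomer). Noncompartmental analysis: Cmax/Tmax observed, AUC0-24 by linear/log-trapezoidal method. Normalized lines scaled to a 100-mg dose.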

Series [2] concerns Homo sapiens. Briefly: Dose normalized AUC (0-24h) in opiate abstinence syndrome patient at 30 to 100 mg, po QD after 2 days. The conditions noted are these: in vivo. In a few lines: as §1
Series [3] relates to Homo sapiens. Kind of series: Dose normalized Cmax in opiate abstinence syndrome patient at 30 to 100 mg, po QD after 2 days. The conditions noted are these: in vivo, 48 h. In a few lines:
as §1

Series [4] can be described thus: Cmax in opiate abstinence syndrome patient at 30 to 100 mg, po QD after 2 days. The note with it: human, in vivo. In a few lines: as §1
Series [5] in a line: AUC (0-24h) in opiate abstinence syndrome patient at 30 to 100 mg, po QD after 2 days. The note with it: human, plasma. In a few lines: as §1

Broadly, the Tmax is the time from dosing to the highest level. The AUC is concentration integrated over time. For orientation: Cmax means the highest concentration seen after dosing.

For `CCC(=O)C(C[C@H](C)N(C)C)(c1ccccc1)c1ccccc1` [ESMETHADONE], in series [1], the Tmax came to 1 h. Also, the values for the AUC (with Homo sapiens [2]; in series [5]) were 5730 ng·h/mL and 4030 ng·h/mL, respectively. The Cmax with Homo sapiens [3] worked out at 366 ng/mL; in series [4] it was 287 ng/mL.
For `CCC(=O)C(C[C@@H](C)N(C)C)(c1ccccc1)c1ccccc1` [LEVOMETHADONE] the same measures were 1 h, 5540 ng·h/mL, 4300 ng·h/mL, 322 ng/mL and 256 ng/mL.
